“Also recorded” adds a separate entry of the source.
Assays:
[1] = system: A2AR (thermostabilized A2AR-BRIL); test: MIDAS equilibrium dialysis with LC-MS metabolite screen; assay type: binding, human; details: p < 0.05, Supplementary Fig. 2a
A2AR-ΔCTD = A2AR-ΔCTD (Homo sapiens, UniProt P29274, N154A); test: Competition fluorescence polarization; assay type: binding
How it was run: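 Receptor was preincubated with metabolite for 10 min, then mixed with fluorescent NECA (10 nM final) for 10 min at room temperature with gentle shaking. Fluorescence polarization was read.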

A2AR [2] = target: T1, A2AR (Homo sapiens, UniProt P29274, N154A); test: GTP hydrolysis assay; assay type: biochemical; details: for Inhibition screen: metabolites at 100 μM, with adenosine, replicates, 100 µM
[3] = system: HEK293 cells stably expressing A2AR; test: HTRF cAMP detection assay, agonist activation; assay type: cell-based, human
A2AR [4] = target: T1, A2AR; test: GTP hydrolysis assay; assay type: biochemical; details: for agonist efficacy: GTP hydrolysis assay; for fold decrease/reduction in potency compared to adenosine: GTP hydrolysis assay EC50 values; for Activation screen: metabolites at 10 μM, replicates
A2AR H278 to alanine = details: H278 mutated to alanine; cited from earlier work
A2AR V84 to alanine = details: V84 mutated to alanine; cited from earlier work
A2AR H75A = A2AR H75A (Homo sapiens, UniProt P29274, H75A/N154A); test: GTP hydrolysis inhibition comparison, A2AR mutant; assay type: biochemical; details: 20 µM PGD2, Supplementary Fig. 10
A2AR K233A = A2AR K233A (Homo sapiens, UniProt P29274, K233A/N154A); test: GTP hydrolysis inhibition comparison, A2AR mutant; assay type: biochemical; details: 20 µM PGD2, Supplementary Fig. 10
A2AR Q163E/H75A = A2AR Q163E/H75A (Homo sapiens, UniProt P29274, H75A/N154A/Q163E); test: GTP hydrolysis inhibition comparison, A2AR mutant; assay type: biochemical; details: 20 µM PGD2, Supplementary Fig. 10
A2AR [5] = target: T1, A2AR; test: Differential scanning fluorimetry; assay type: binding; details: dose-response DSF
[6] = system: HEK293 cells stably expressing A2AR; test: HTRF cAMP detection assay, inhibition of adenosine-induced cAMP production; assay type: cell-based, human; details: for inhibition of adenosine-induced cAMP production: concentration-dependent assay

T1 sequence (P29274 8-316 N154A): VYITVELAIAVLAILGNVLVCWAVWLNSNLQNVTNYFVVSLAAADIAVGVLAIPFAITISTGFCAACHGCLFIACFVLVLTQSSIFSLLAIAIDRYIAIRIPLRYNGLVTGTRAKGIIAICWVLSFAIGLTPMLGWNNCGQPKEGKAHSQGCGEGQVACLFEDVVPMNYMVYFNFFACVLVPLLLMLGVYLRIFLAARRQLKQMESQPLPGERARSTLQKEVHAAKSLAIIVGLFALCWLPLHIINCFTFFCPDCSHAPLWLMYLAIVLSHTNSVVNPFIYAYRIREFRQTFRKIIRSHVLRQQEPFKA
A2AR-ΔCTD, sequence (P29274 8-316 N154A): as above
A2AR H75A, sequence (P29274 8-316 H75A/N154A): as the sequence (P29274 8-316 N154A) above, with H68A counted along it
A2AR Q163E/H75A, sequence (P29274 8-316 H75A/N154A/Q163E): as the sequence (P29274 8-316 N154A) above, with H68A, Q156E counted along it
A2AR K233A, sequence (P29274 8-316 N154A/K233A): as the sequence (P29274 8-316 N154A) above, with K226A counted along it

## CCCCC[C@H](O)/C=C/[C@@H]1[C@H]2C/C(=C/CCCC(=O)O)O[C@H]2C[C@H]1O [PGI2]
[1]
  MIDAS enrichment, statistical significance: significantly enriched
A2AR-ΔCTD; 500 µM prostaglandin
  effect on affinity of fluorescently labeled NECA to A2AR: none of the three prostaglandins – PGI2, PGE2, and PGD2 were able to displace a fluorescently-labeled orthosteric ligand
A2AR [2]
  Inhibition screen: no effect

## Nc1ncnc2c1ncn2[C@@H]1O[C@H](CSCC[C@H](N)C(=O)O)[C@@H](O)[C@H]1O [SAH, S-adenosyl-L-homocysteine]
[1]
  MIDAS enrichment, statistical significance: did not meet the statistical significance threshold
A2AR-ΔCTD; 100 µM SAH or DA
  effect on affinity of fluorescently labeled NECA to A2AR: reduced the affinity of NECA
[3]; Homo sapiens, HEK293
  EC50: ~5 µM
A2AR [4]
  EC50: 5 µM
  agonist efficacy: full agonists
  fold decrease/reduction in potency compared to adenosine: > 250 fold
  Activation screen: activated A2AR; also recorded: sub-maximal activation

## Nc1ncnc2c1ncn2[C@H]1C[C@H](O)[C@@H](CO)O1 [DA, 2’-deoxyadenosine]
[1]
  MIDAS enrichment, statistical significance: did not meet the statistical significance threshold
A2AR-ΔCTD; 100 µM SAH or DA
  effect on affinity of fluorescently labeled NECA to A2AR: reduced the affinity of NECA
[3]; cell-based cAMP detection assay, Supplementary Fig. 12c
  A2AR activation in HEK293 cells: required millimolar concentrations for activation
A2AR [4]
  EC50: 15 µM
  agonist efficacy: full agonists
  fold decrease/reduction in potency compared to adenosine: > 800 fold
  Activation screen: activated A2AR; also recorded: sub-maximal activation

## Nc1ncnc2[nH]cnc12 [Adenine]
[1]
  MIDAS enrichment, statistical significance: significantly enriched

## CCNC(=O)[C@H]1O[C@@H](n2cnc3c(N)nc(NCCc4ccc(CCC(=O)O)cc4)nc32)[C@H](O)[C@@H]1O [CGS21680]
A2AR H278 to alanine
  reduction in binding: > 98%
A2AR V84 to alanine
  reduction in binding: > 98%

## CN(C)c1ncnc2nc[nH]c12 [DMAP, dimethylaminopurine]
[1]
  MIDAS enrichment, statistical significance: significantly enriched

## CCCCC[C@H](O)/C=C/[C@H]1C(=O)C[C@H](O)[C@@H]1C/C=C\CCCC(=O)O [PGD2, prostaglandin D2]
A2AR H75A
  change of PGD2-mediated inhibition by mutation: comparatively no effect
[1]
  MIDAS enrichment, statistical significance: significantly enriched
A2AR-ΔCTD; 500 µM prostaglandin
  effect on affinity of fluorescently labeled NECA to A2AR: none of the three prostaglandins – PGI2, PGE2, and PGD2 were able to displace a fluorescently-labeled orthosteric ligand
A2AR K233A
  change of PGD2-mediated inhibition by mutation: no change
A2AR Q163E/H75A
  change of PGD2-mediated inhibition by mutation: minor reduction of inhibition
A2AR [5]
  effect on melting temperature (Tm) of A2AR: concentration-dependent increase in the melting temperature (Tm)
[6]; HTRF cAMP vs GTP hydrolysis
  fold increase in the IC50 in cell-based assay relative to protein-based assay: approximately 8 fold
[6]
  inhibition of adenosine-induced cAMP production: near-complete inhibition
A2AR [2]; 500 μM PGD2, saturating adenosine up to 100 µM
  inhibition of A2AR in competition activity assay: sustained inhibition; also recorded: near-complete inhibition
A2AR [2]; IC50, dose-response assay, Supplementary Fig. 5a
  IC50: 180 µM
A2AR [2]
  Inhibition screen: completely inhibiting A2AR activity

## CCCCC[C@H](O)/C=C/[C@H]1[C@H](O)CC(=O)[C@@H]1C/C=C\CCCC(=O)O [PGE2]
[1]
  MIDAS enrichment, statistical significance: significantly enriched
A2AR-ΔCTD; 500 µM prostaglandin
  effect on affinity of fluorescently labeled NECA to A2AR: none of the three prostaglandins – PGI2, PGE2, and PGD2 were able to displace a fluorescently-labeled orthosteric ligand
[6]
  inhibition of adenosine-induced cAMP production: no significant effect
A2AR [2]
  Inhibition screen: no effect

From paper PMC12800297 (Communications Chemistry, 2025)
